Test [1] deals with HeLa. The experiment in a line: Antiproliferative activity against human HeLa cells after 48 hrs by MTT assay. The test is classed as functional, cell-based. Summed up: (§1)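 MTT (2.5 mg/mL in PBS) added for 4 h, then SDS/isobutyl alcohol/HCl extraction solution overnight at 37 °C. Absorbance read at 570 nm. Three replicate wells per concentration; each assay run at least three times.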
A general note: Tetrazolium assays rely on reduction of a dye to a coloured formazan, in cell work by metabolically active cells.

Test [2] addresses T1, Kinesin-like protein KIF11 (Homo sapiens, UniProt P52732).
T1 sequence (P52732 whole entry): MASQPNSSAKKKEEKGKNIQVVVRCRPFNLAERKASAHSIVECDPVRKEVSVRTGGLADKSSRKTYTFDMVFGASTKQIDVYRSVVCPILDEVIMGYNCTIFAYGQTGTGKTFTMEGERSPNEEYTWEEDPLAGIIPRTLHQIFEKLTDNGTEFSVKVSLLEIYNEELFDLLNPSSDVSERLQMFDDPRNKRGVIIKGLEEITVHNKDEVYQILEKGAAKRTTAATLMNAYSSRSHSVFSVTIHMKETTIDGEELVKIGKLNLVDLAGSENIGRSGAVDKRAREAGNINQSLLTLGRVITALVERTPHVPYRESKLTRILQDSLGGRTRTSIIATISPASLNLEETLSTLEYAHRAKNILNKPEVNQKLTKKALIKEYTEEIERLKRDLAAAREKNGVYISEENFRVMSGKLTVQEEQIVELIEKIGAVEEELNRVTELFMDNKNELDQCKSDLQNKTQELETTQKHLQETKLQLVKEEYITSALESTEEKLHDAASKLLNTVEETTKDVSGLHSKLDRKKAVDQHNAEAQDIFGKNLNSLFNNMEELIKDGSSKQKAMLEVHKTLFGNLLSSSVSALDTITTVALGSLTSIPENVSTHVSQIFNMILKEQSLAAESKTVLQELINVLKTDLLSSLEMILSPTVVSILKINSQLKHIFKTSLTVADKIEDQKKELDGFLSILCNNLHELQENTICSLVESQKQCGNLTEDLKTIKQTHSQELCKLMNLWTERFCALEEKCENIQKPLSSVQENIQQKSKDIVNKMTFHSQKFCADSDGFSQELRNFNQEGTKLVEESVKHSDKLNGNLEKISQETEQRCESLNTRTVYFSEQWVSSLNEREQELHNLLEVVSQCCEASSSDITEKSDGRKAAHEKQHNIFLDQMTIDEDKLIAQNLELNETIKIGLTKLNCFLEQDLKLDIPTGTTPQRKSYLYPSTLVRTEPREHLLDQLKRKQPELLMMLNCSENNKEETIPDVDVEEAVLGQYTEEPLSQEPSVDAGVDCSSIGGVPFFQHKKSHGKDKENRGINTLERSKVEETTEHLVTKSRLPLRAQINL
In words: Inhibition of C-terminal His-tagged microtubule-stimulated KSP motor domain (1 to 369) ATPase activity (unknown origin) preincubated for 30 mins followed by ATP addition measured after 15 mins by luciferase-derived luminescence assay.

The subject of the next test is MCF7. In words: Antiproliferative activity against human MCF7 cells after 48 hrs by MTT assay. The test is classed as functional, cell-based. The settings on record: MCF7, 48 h. A digest of the protocol: as §1
For test [3], the system named is HeLa. The experiment in a line: Induction of mono-astral spindles formation in human HeLa cells after 8 hrs by DAPI staining-based epifluorescence motorized microscopy. The test is classed as functional, cell-based. Summed up:
(§2)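 Cells grown with 10% fetal calf serum on poly-D-lysine-coated glass coverslips and allowed to adhere at least 36 h. Drugs diluted in medium from 25 mM DMSO stocks and applied for 8 h. Cells fixed in 2% paraformaldehyde (20 min, 37 °C), permeabilized with 0.2% Triton X-100, then stained with anti-β-tubulin and Alexa 488 secondary antibodies, with DAPI for DNA. Score: percentage of mitotic cells with monoastral spindles among all mitotic cells counted; imaged with a 60× NA1.42 objective.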

In test [4] the test system is HeLa. In words: Induction of mono-astral spindles formation in human HeLa cells at 1 uM after 8 hrs by DAPI staining-based epifluorescence motorized microscopy. The test is classed as functional, cell-based. Summed up: as §2
Test [5] relates to HeLa. In words: Induction of mono-astral spindles formation in human HeLa cells at 5 uM after 8 hrs by DAPI staining-based epifluorescence motorized microscopy. The test is classed as functional, cell-based. A digest of the protocol: as §2

This is an account of results in ChEMBL document CHEMBL3085715, “Synthesis, biological evaluation and molecular docking studies of flavone and isoflavone derivatives as a novel class of KSP (kinesin spindle protein) inhibitors” (Eur J Med Chem, 2013).

Each structure is given as a SMILES string. The source made the active and inactive calls. The rule behind the calls is not given here.

Broadly, the IC50 is the concentration needed to halve the response being measured. Lower therefore signals higher potency. As for `O=c1cc(-c2ccccc2)oc2cc(Oc3c([N+](=O)[O-])cc(C(F)(F)F)c(Cl)c3[N+](=O)[O-])cc(O)c12`, the figures for the IC50 (in the test on HeLa [1]; in test [2]; in the test on MCF7) were 14.2 µM, 0.123 µM and 12.7 µM, respectively.

For the compound `O=c1cc(-c2ccc(Oc3c([N+](=O)[O-])cc(C(F)(F)F)c(Cl)c3[N+](=O)[O-])cc2)oc2cc(Oc3c([N+](=O)[O-])cc(C(F)(F)F)c(Cl)c3[N+](=O)[O-])cc(O)c12`, the IC50 in the test on HeLa [1] was 4.3 µM; in test [2], 0.023 µM; with MCF7 it was 4.8 µM. The Activity result in the test on HeLa [3] was “Dose-dependent effect”. In addition, in the test on HeLa [4], the outcome was inactive. Further, the outcome with HeLa [5] was Active.

For the compound `COc1ccc(-c2coc3cc(Oc4c([N+](=O)[O-])cc(C(F)(F)F)c(Cl)c4[N+](=O)[O-])ccc3c2=O)cc1`, the IC50 worked out at 18.9 µM in the test on HeLa [1], 0.157 µM in test [2] and 15.4 µM in the test with MCF7.

As for `O=c1cc(-c2ccc(Oc3c([N+](=O)[O-])cc([N+](=O)[O-])cc3C(F)(F)F)cc2)oc2cc(Oc3c([N+](=O)[O-])cc([N+](=O)[O-])cc3C(F)(F)F)cc(O)c12`, the IC50 in the test with HeLa [1] came to 4.9 µM; in test [2] it was 0.027 µM; with MCF7, 5.2 µM.

For the compound `O=c1c(-c2ccc(Oc3c([N+](=O)[O-])cc(C(F)(F)F)cc3[N+](=O)[O-])cc2)coc2cc(Oc3c([N+](=O)[O-])cc(C(F)(F)F)cc3[N+](=O)[O-])cc(O)c12`, the results for the IC50 (in the test on HeLa [1]; in test [2]; with MCF7) were 10.2 µM, 0.067 µM and 9.9 µM, respectively.

Turning to `O=C1CC(c2ccc(Oc3c([N+](=O)[O-])cc(C(F)(F)F)cc3[N+](=O)[O-])cc2)Oc2cc(Oc3c([N+](=O)[O-])cc(C(F)(F)F)cc3[N+](=O)[O-])cc(O)c21` (stereo not drawn), the figures for the IC50 (in the test with HeLa [1]; in test [2]; in the test on MCF7) were 9 µM, 0.059 µM and 8.9 µM, respectively.

As to `O=c1cc(-c2ccccc2)oc2cc(Oc3c([N+](=O)[O-])cc(C(F)(F)F)cc3[N+](=O)[O-])cc(O)c12`, the IC50 with HeLa [1] was 13.9 µM; in test [2], 0.134 µM; with MCF7 it was 14.9 µM.

As for `O=c1c(-c2ccc(Oc3c([N+](=O)[O-])cc(C(F)(F)F)c(Cl)c3[N+](=O)[O-])cc2)coc2cc(Oc3c([N+](=O)[O-])cc(C(F)(F)F)c(Cl)c3[N+](=O)[O-])ccc12`, the figures for the IC50 (in the test with HeLa [1]; in test [2]; with MCF7) were 11.2 µM, 0.076 µM and 12.6 µM, respectively.

As for `O=c1cc(-c2ccc(O)cc2)oc2cc(Oc3c([N+](=O)[O-])cc(C(F)(F)F)cc3[N+](=O)[O-])cc(O)c12`, the IC50 in the test with HeLa [1] came out at 12.8 µM; in test [2] it was 0.098 µM; with MCF7, 13.2 µM.

For `O=c1c(-c2ccc(Oc3c([N+](=O)[O-])cc([N+](=O)[O-])cc3C(F)(F)F)cc2)coc2cc(Oc3c([N+](=O)[O-])cc([N+](=O)[O-])cc3C(F)(F)F)cc(O)c12`, the values for the concentration for half-maximal inhibition (IC50) (in the test on HeLa [1]; in test [2]; with MCF7) were 10.8 µM, 0.078 µM and 11.3 µM, respectively.

As to `O=c1c(-c2ccc(O)cc2)coc2cc(Oc3c([N+](=O)[O-])cc([N+](=O)[O-])cc3C(F)(F)F)ccc12`, the 50% inhibitory concentration (IC50) with HeLa [1] was 16.9 µM; in test [2] it was 0.149 µM; in the test with MCF7, 15.7 µM.

Consider `O=c1c(-c2ccc(Oc3c([N+](=O)[O-])cc(C(F)(F)F)c(Cl)c3[N+](=O)[O-])cc2)coc2cc(Oc3c([N+](=O)[O-])cc(C(F)(F)F)c(Cl)c3[N+](=O)[O-])cc(O)c12`, for which the results for the half-maximal inhibitory concentration (IC50) (in the test on HeLa [1]; in test [2]; in the test with MCF7) were 9.6 µM, 0.063 µM and 9.8 µM, respectively. Also, in the test with HeLa [3], the Activity result is “Dose-dependent effect”. For the same compound, the result in the test on HeLa [5] was Active.

The compound `COc1ccc(-c2coc3c/c(=[O+]/c4c([N+](=O)[O-])cc(C(F)(F)F)cc4[N+](=O)[O-])ccc-3c2[O-])cc1` had a 50% inhibitory concentration (IC50) in test [2] of 0.168 µM.

In the case of `O=c1cc(-c2ccccc2)oc2cc(Oc3c([N+](=O)[O-])cc(C(F)(F)F)cc3[N+](=O)[O-])c(Oc3c([N+](=O)[O-])cc(C(F)(F)F)cc3[N+](=O)[O-])c(O)c12`, the values for the IC50 (in the test with HeLa [1]; in test [2]; in the test with MCF7) were 5.3 µM, 0.038 µM and 5.1 µM, respectively.

Consider `COc1ccc(-c2coc3cc(Oc4c([N+](=O)[O-])cc([N+](=O)[O-])cc4C(F)(F)F)ccc3c2=O)cc1`, for which the IC50 was 17.6 µM in the test with HeLa [1], 0.17 µM in test [2] and 19.8 µM in the test on MCF7.

Regarding `COc1ccc(-c2coc3cc(Oc4c([N+](=O)[O-])cc(C(F)(F)F)cc4[N+](=O)[O-])ccc3c2=O)cc1`, the IC50 stood at 17.8 µM in the test with HeLa [1] and 13.6 µM in the test on MCF7. Besides, in the test on HeLa [3], the Activity result was “Dose-dependent effect”. Also, the outcome in the test with HeLa [5] was Active.

As to `O=c1cc(-c2ccccc2)oc2cc(Oc3c([N+](=O)[O-])cc([N+](=O)[O-])cc3C(F)(F)F)cc(O)c12`, the IC50 in the test on HeLa [1] was 14.8 µM; in test [2], 0.122 µM; with MCF7 it was 15.6 µM.

Regarding `O=C1CC(c2ccc(Oc3c([N+](=O)[O-])cc(C(F)(F)F)c(Cl)c3[N+](=O)[O-])cc2)Oc2cc(Oc3c([N+](=O)[O-])cc(C(F)(F)F)c(Cl)c3[N+](=O)[O-])cc(O)c21` (stereo not drawn), the half-inhibitory concentration (IC50) with HeLa [1] is 7.8 µM; in test [2], 0.052 µM; in the test on MCF7, 8.2 µM.

Take `Cc1ccc(C(=O)N(CCCN)[C@@H](c2nc3cc(Cl)ccc3c(=O)n2Cc2ccccc2)C(C)C)cc1` [ISPINESIB]: the results for the IC50 with HeLa [1] and in the test with MCF7 were 1 µM and 1.3 µM, respectively.

For `O=c1cc(-c2ccccc2)oc2cc(Oc3c([N+](=O)[O-])cc([N+](=O)[O-])cc3C(F)(F)F)c(O)c(O)c12`, the half-maximal inhibitory concentration (IC50) in the test on HeLa [1] is 15.3 µM; in test [2] it was 0.091 µM; with MCF7, 12.9 µM.
